Assay results taken from PubChem BioAssay.
Results filed as inconclusive are left out. The source made the active and inactive calls.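 Rule for the calls, unless noted: active = inhibition over a set limit, the all-compound mean plus 3 SD, in both replicate runs; inconclusive = over that limit in just one replicate run; inactive = at or under that limit in both runs.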

Assays:
[1] = OD615 S. cerevisiae growth inhibition, permissive medium, pilot counter-assay, permissive growth control for S. cerevisiae lifespan shortening project (AID 705;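 active = growth inhibition above 25% in both replicates, a cutoff set 3 SD above the mean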); details: OD615, 24 h, at 10 µM, hits give high values
Procedure, shortened: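 System: engineered DeaD yeast; Medium: permissive raffinose/galactose medium; Compound dosing: 10 µM single dose, 0.25% DMSO; Incubation: 4 h cell pre-growth, 24 h exposure at 30 °C; Technique: OD at 615 nm; Evaluation: growth inhibition from lowered OD615 after 24 h.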

[2] = Restrictive medium S. cerevisiae growth inhibition, OD615, pilot screen of yeast lifespan reduction project, restrictive growth control (AID 706;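 active = growth inhibition above a set limit, 3 SD over mean compound inhibition, in both replicates, cut at about 43% in these data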;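 note: modified DeaD lifespan yeast strain shifted to restrictive glucose medium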); details: OD615, 48 h, at 10 µM, hits give high values
Procedure, shortened: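 Material: modified S. cerevisiae; buffer or medium: CSMM-D glucose medium; doses: one concentration, 10 µM final, 0.25% DMSO; incubation: 48 h compound exposure at 30 °C; detection: optical density at 615 nm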

[3] = viability gain of MRP-1-high H69AR cells under doxorubicin, pilot screen, MRP-1 activator project, CellTiter-Glo, duplicate (AID 807;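 active = viability increase at or above a cutoff of the median across tested compounds plus 3 SD, cut at about 8.5% in these data, passing the limit was not always enough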;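 note: compound pretreatment 18-22 h then 72 h combined with doxorubicin; 0% = doxorubicin alone and 100% = vehicle without doxorubicin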); details: H69AR viability with doxorubicin, CellTiter-Glo luminescence; at 10 µM; hits give high values
[4] = growth suppression of beta-catenin knockout HCT116, pilot screen, human colon tumor cells (AID 823;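 active = cell viability at or below a set limit in both duplicate runs, the limit being the all-compound median minus 4 SD, cut at about 23% in these data, passing the limit was not always enough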;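 note: 0% = wells killed by 20 µM Hyamine and 100% = untreated DMSO cell wells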); details: CellTiter-Glo, 60 h, at 10 µM, hits give low values
[5] = growth suppression of PTEN-deleted HCT116, pilot screen, cell-based, HCT116 clonal line, CellTiter-Glo (AID 824;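 active = viability at or below 27.92% in each of two runs, the all-compound median minus 4 SD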;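 note: 0% = 20 µM Hyamine control and 100% = vehicle cell control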); details: 60 h, at 10 µM, hits give low values
[6] = inhibitors of the yeast RAM network, pilot screen, dse1pr::URA3 reporter, 5-FOA selection (AID 869);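 note: 0% = DMSO wells with no growth and 100% = 10 µM 1-NA-PP1 with full growth; RAM network block rescues cells from 5-FOA so hits raise OD615 growth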; details: S. cerevisiae dse1pr::URA3 5-FOA growth, OD615, 2 d; at 10 µM; hits give high values; strain carries analog-sensitive mutant Cbk1 kinase
[7] = RAM signaling pathway blockade in yeast – S. cerevisiae, Pdr1DBD-CYC8 efflux-inhibited sensitized strain, primary screen (AID 1298;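 active = RAM network inhibition above 8.4% in each of two replicates, 3 SD over the compound average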;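 note: 0% = DMSO untreated cells without growth and 100% = 10 µM 1-NA-PP1 full growth; higher means more yeast growth rescued from 5-FOA killing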); details: S. cerevisiae cbk1-as DSE1-URA3 strain, 5-FOA growth OD615, 2 d; at 50 µM; hits give high values

Cc1cc(C)cc(-c2nc(-c3ccncc3)no2)c1
inactive: growth inhibition [1] 0.275% | growth inhibition [2] 15.9% | viability increase [3] 3.69% | viability [4] 91.1% | viability [5] 92% | inhibition [6] 1.11% | RAM network inhibition [7] 5.99%

O=C1CC(c2nc3ccccc3[nH]2)CN1Cc1ccccc1 (configuration not stated)
inactive: growth inhibition [1] -0.355% | growth inhibition [2] -0.09% | viability increase [3] -1.02% | viability [4] 101% | viability [5] 95% | inhibition [6] 1.07% | RAM network inhibition [7] 0.96%

CC1CCCN(c2nc3c(c(=O)[nH]c(=O)n3C)n2Cc2ccccc2Cl)C1 (configuration not stated)
inactive: growth inhibition [1] -15.4% | growth inhibition [2] -35.9% | viability increase [3] -5.4% | viability [4] 84.9% | viability [5] 81% | inhibition [6] 0.485% | RAM network inhibition [7] 9.1%

O=C1NCCCC1C(=O)NCCN1C(=O)CCC1=O (configuration not stated)
inactive: growth inhibition [1] -14.3% | growth inhibition [2] -7.9% | viability increase [3] 0.1% | viability [4] 96.7% | viability [5] 96% | inhibition [6] 1.04% | RAM network inhibition [7] 3.29%

COc1ccccc1C1C=C(c2ccccc2)Nc2nnnn21 (configuration not stated)
inactive: growth inhibition [1] -4.73% | growth inhibition [2] 4.88% | viability increase [3] -0.25% | viability [4] 72.2% | viability [5] 83.7% | inhibition [6] 0.05% | RAM network inhibition [7] 5.5%

COC(=O)c1[nH]c2cc(OC)ccc2c1NC(=O)c1ccc2c(c1)OCO2
inactive: growth inhibition [1] -9.79% | growth inhibition [2] -13.4% | viability increase [3] -3.43% | viability [4] 79.6% | viability [5] 81.2% | inhibition [6] 1.74% | RAM network inhibition [7] 1.04%

CC1CN(C(=O)c2cc3ccccc3oc2=O)CC(C)O1 (configuration not stated)
inactive: growth inhibition [1] 5.08% | growth inhibition [2] -3.64% | viability increase [3] 0.49% | viability [4] 98.4% | viability [5] 103% | inhibition [6] 0.555% | RAM network inhibition [7] 2.33%

Cc1ccc2oc(=O)c3cnn(CC(=O)NCCCOC(C)C)c3c2c1
inactive: growth inhibition [1] -9.03% | growth inhibition [2] -7.34% | viability increase [3] -2.72% | viability [4] 106% | viability [5] 94.2% | inhibition [6] 1.87% | RAM network inhibition [7] 8.19%

N#Cc1nc(-c2ccccc2F)oc1NCCN1CCOCC1
inactive: growth inhibition [1] -19.2% | growth inhibition [2] -36.8% | viability increase [3] -1.89% | viability [4] 104% | viability [5] 95% | inhibition [6] 1.17% | RAM network inhibition [7] 0.32%

CCn1cc(S(=O)(=O)CC(=O)Nc2ccc(C)cc2)c2ccccc21
inactive: growth inhibition [1] 0.74% | growth inhibition [2] -4.11% | viability increase [3] -0.58% | viability [4] 92.7% | viability [5] 93% | inhibition [6] 1.61% | RAM network inhibition [7] 2.02%

CC(=O)N1CCc2cc(C(=O)CN3CCN(c4ccccc4F)CC3)ccc21
inactive: growth inhibition [1] -7.16% | growth inhibition [2] -7.33% | viability increase [3] -3.19% | viability [4] 93.7% | viability [5] 88% | inhibition [6] 2.17% | RAM network inhibition [7] 2.34%

C#CCn1c(=NC(=O)c2cccs2)sc2cccc(OC)c21
inactive: growth inhibition [1] -11.2% | growth inhibition [2] -16.3% | viability increase [3] -3.51% | viability [4] 79.6% | viability [5] 73.9% | inhibition [6] 3.34% | RAM network inhibition [7] 7.2%

CC1CCCN(C(=O)CNC(=O)Cn2ccc3ccccc3c2=O)C1 (configuration not stated)
inactive: growth inhibition [1] -10.8% | growth inhibition [2] -1.01% | viability increase [3] -1.73% | viability [4] 99.5% | viability [5] 94.5% | inhibition [6] 2.08% | RAM network inhibition [7] 2.25%

CC1(C(=O)NCc2cccnc2)CCC(=O)N1Cc1cccs1 (configuration not stated)
inactive: growth inhibition [1] -2.29% | growth inhibition [2] -1.24% | viability increase [3] 0.38% | viability [4] 108% | viability [5] 102% | inhibition [6] 0% | RAM network inhibition [7] 3.95%

OCCNc1nc(Nc2ccccc2)nc(Nc2ccccc2)n1
inactive: growth inhibition [1] 14% | growth inhibition [2] 4.96% | viability increase [3] -1.23% | viability [4] 95.8% | viability [5] 94% | inhibition [6] -0.245% | RAM network inhibition [7] -1.3%

CC(=O)Nc1ccc(-c2cc(NC(C)=O)n(-c3ccccc3)n2)cc1
inactive: growth inhibition [1] 2.46% | growth inhibition [2] -0.26% | viability increase [3] -1.76% | viability [4] 104% | viability [5] 91.7% | inhibition [6] 0.97% | RAM network inhibition [7] 3.1%
